# Assay results published in ChEMBL document CHEMBL4513216, “Probing the Open Global Health Chemical Diversity Library for Multistage-Active Starting Points for Next-Generation Antimalarials” (ACS Infect Dis, 2020).
# Test: Toxicity liver stage against HepG2, at 10uM
# Type: cell-based
# Set-up: test concentration 10 uM, cell line HepG2-A16-CD81EGFP
# Conditions: human, HepG2-A16-CD81EGFP cells; read-out: INHIBITION
# How it was run: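 Uninfected HepG2-A16-CD81EGFP cells, 3 × 10^3 per well, 1536-well, plated on prespotted compound at 10 μM final, parasite-free screening media added to match infected plates; puromycin 10 μM positive, DMSO 0.5% negative; run in parallel with 48 h PbLuc assay at 37 °C, 5% CO2; viability by CellTiter-Glo luminescence, normalized to controls.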
row,SMILES,cytotoxicity at 10 µM [%]
1,Cc1ccc(CNC2(Cc3cc(-c4ccccc4)on3)COC2)o1,-3.24
2,CCNC(=O)N1C[C@@H]2OCC(=O)N(Cc3cccnc3)[C@@H]2C1,7.95
3,CCNC(=O)c1cn(C(C)(C)C)c2ncccc12,-1.28
4,CCCC(O)CN1CCC(=O)N(CCOC)Cc2cc3c(cc21)OCO3 (centres undefined),6.91
5,CO[C@@H]1CN(c2ccccc2)S(=O)(=O)[C@@]12CCN(CC1CC1)C2,1.84
6,COc1ccc(CCC(=O)Nc2ccc3ncn(C)c(=O)c3c2)cc1,6.44
7,Cc1cc(NC(=O)Cn2cnc(-c3cccs3)cc2=O)no1,-0.243
8,O=C(NCc1ccccc1)N1CCC(Oc2ncccc2Cl)CC1,17
9,O=C(NC1CCN(c2nccs2)CC1)c1cccs1,4.17
10,CC(C)Nc1nc(N2CCCC2)nc2c1CN(C)CC2,-0.376
11,Cc1nc(-c2nc(C(=O)N3CCOCC3)c3ccccn23)cn1C(C)C,1.53
12,CCS(=O)(=O)N1C[C@H](c2nc(C)no2)C[C@H]2OCC[C@H]21,-119
13,O=C(c1ccco1)N1CCC[C@]2(C[C@H](Oc3ncccc3F)CO2)C1,2.49
14,CCN1CC2(CC1=O)CN(C(=O)c1ccco1)CCN(C(=O)C(C)C)C2 (centres undefined),-9.16
15,Cc1ccc(C(=O)N2C[C@@H]3C[C@@H](c4nnc(C5CC5)o4)O[C@@H]3C2)s1,-133
16,Cc1ccc(NC(=O)CCc2cnn(C)c2)cc1F,-1.69
17,COC(=O)C1=C(C)N=C2SCC(=O)N2C1c1cnn(C)c1C (centres undefined),4.01
18,O=C(Cn1cc(C(=O)O)cn1)Nc1c(Cl)cccc1Cl,1.57
19,COc1c(Br)c(CC2CC(CO)=NO2)c(OC)c2c1OCO2 (centres undefined),6.36
20,CC(C)(C)C(=O)N1CCCC1(C(=O)N1CCCC1)c1cnccn1 (centres undefined),4.84
21,CC(C)c1nnc(NC(=O)N(C)Cc2ccc(C(N)=O)cc2)s1,12
22,O=C(C1CC1)N1CCCCCC1C1CCN(c2ncccn2)CC1 (centres undefined),-9.56

row,SMILES,cytotoxicity at 10 µM [%]
1,COc1cccc(C(CO)NC(=O)Cc2ccc(F)c(Br)c2)c1 (centres undefined),8.44
2,Cc1ccc(-c2noc(CCC(=O)NC(C)Cn3cccn3)n2)cc1 (centres undefined),8.41
3,O=C(NCCCO)NCCc1cc(F)ccc1F,2.37
4,CCOC(=O)CN(CC(F)(F)F)C(=O)c1nc(C)n2ccccc12,-20.9
5,CN(CCOc1ccc(C#N)cc1)CC1CCS(=O)(=O)C1 (centres undefined),-6.94
6,Cn1cc(CNC2CCc3ncnn3C2)c(-c2ccncc2)n1 (centres undefined),-8.55
7,COCCC1(CNC(=O)Nc2ccc(-n3cccn3)cc2)CCC1,-2.75
8,COc1ccccc1S(=O)(=O)N1CC(N(C)C)Cc2ccccc21 (centres undefined),0.243
9,Cc1ccc(CN(C)C(=O)CCNS(=O)(=O)c2cccnc2)cc1,-10.6
10,CCS(=O)(=O)NCCNC(=O)c1cnc(-c2ccccc2)nc1,13.8
11,Cc1cccc(C(=O)N2CCN(S(C)(=O)=O)[C@@H](C)C2)c1Cl,5.58
12,O=C(C(CNCc1cccnc1)c1ccccc1)N1CCOCC1 (centres undefined),2.49
13,Cc1cnn(CCNCC(=O)NC2(C#N)CCCC2)c1,-13.2
14,FC(F)Sc1ccc(NCc2nnc(C3CC3)o2)cc1,14.7
15,CCc1cc(CNC(=O)C2CCCN(C(=O)NCC(C)C)C2)[nH]n1 (centres undefined),7.23
16,O=C(Nc1ccccc1OC1CCOC1)c1[nH]nc2c1CCCC2 (centres undefined),0.271
17,NC(=O)C(NC(=O)Cc1cnn(-c2ccccc2)n1)c1ccccc1 (centres undefined),-3.05
18,CCn1cc(CNc2ccc(F)c(N3CCCS3(=O)=O)c2)cn1,-17
19,CCCN1CCCN(CCCOc2cccc(C#N)c2)CC1,18
20,Cc1cc(C)c2c(c1)C(NC(=O)CSc1nnc[nH]1)CCO2 (centres undefined),-3.91
21,Cc1cc(C(=O)Nc2cccn(Cc3ccc(F)cc3)c2=O)no1,3.15
22,Cn1c(N)nnc1SCc1cc(Br)ccc1Cl,-21.7

row,SMILES,cytotoxicity at 10 µM [%]
1,Nc1nc(CN2CCN(c3nccs3)CC2)cs1,4.79
2,CN(C(=O)c1cccn1C)C1CCC(NC(=O)OC(C)(C)C)CC1 (centres undefined),-4.18
3,Cc1cc(NC(=O)N2CCCC2C(=O)NC2CC2)c2ncccc2c1 (centres undefined),-2.43
4,NC(=O)C(NC(=O)COC1CCCCC1)c1ccccc1 (centres undefined),-4.65
5,CN(C)S(=O)(=O)N1CCCC1C(=O)N1CCSCC1 (centres undefined),6.67
6,Cc1cnn(CCCNC(=O)NCCC(=O)Nc2ccccc2)c1,2.72
7,CC(NC(=O)NCCCN1CCCC1=O)c1ccc(Cl)s1 (centres undefined),-8.28
8,CCO[C@@H]1CC[C@H]2[C@H]1OCCN2C(=O)c1nn(C)c2ccccc12,-2.69
9,CCOCC1CN(c2ncccn2)Cc2cnn(CC3CCOCC3)c21 (centres undefined),2.97
10,O=C(c1cnccn1)N1C[C@@H]2CN(Cc3cccnc3)CCO[C@@H]2C1,2.89
11,COCCCN1CCN(c2ncnc3nc(C)cc(C)c23)CC1,1.54
12,CCCc1nnc(NCCc2noc(C3CCCC3)n2)o1,20.2
13,Cn1nc(CN2CCCCC(N)C2)c2c(Cl)cccc21 (centres undefined),-5.99
14,CCc1cc(NCCNC(=O)c2cccnc2)n2nc(C)c(C)c2n1,-3.05
15,CN(Cc1nc(-c2ccccc2)no1)C(=O)CNS(C)(=O)=O,0.0773
16,COCCCC1CCCCN1Cc1cc(F)ccc1-n1cccn1 (centres undefined),-3.13
17,CCc1ccccc1OC1CN(C(=O)c2sccc2N)C1,14.4
18,Cc1cccnc1CN1CCN(CC(=O)N(C)C)[C@@H]2CS(=O)(=O)C[C@@H]21,-2.33
19,COc1cc(F)ccc1C(C(=O)O)N1CCN(C2CCCCC2)CC1 (centres undefined),-8.93
20,CC(C)c1nc(N2CC[C@@H](N(C)CCc3ccccn3)[C@H](O)C2)no1,-0.662
21,Clc1ccccc1CCn1ccnc1-c1cn(C2CCNCC2)nn1,0.33
22,CC1(C(=O)N2CCC(n3cc(C4(O)CCCC4)nn3)CC2)CCCCC1,0.68

row,SMILES,cytotoxicity at 10 µM [%]
1,CN(Cc1ccc(CCC(C)(C)O)cc1)Cc1cccc(O)c1,-7.43
2,Cc1ccc(OCC2CCCN(Cc3ccc(CO)o3)C2)cc1 (centres undefined),5.66
3,CCC(C)N(Cc1cccnc1)C(=O)CCSC (centres undefined),0.305
4,COC[C@]1(O)CCN(Cc2ccc(N(C)C)nc2)CC1(C)C,7.63
5,Cc1ccccc1C(C(=O)N1CCN(C(=O)c2ccc[nH]2)CC1)N(C)C (centres undefined),-7.98
6,Cn1c(CCC(=O)N2CCCC3(CNC(=O)O3)C2)nc2cccnc21 (centres undefined),2.3
7,CN(CCO)C1CCN(c2ncc3c(n2)CCN3c2ccccc2)CC1,-2.3
8,CC1(C)CN(C(=O)c2cnc(-c3ccccn3)nc2)CC[C@]1(C)O,-2.52
9,CN1CCC(N2CCN(C(C(=O)O)c3cccc4c3OCC4)CC2)CC1 (centres undefined),11
10,CC(C)C(Nc1nc(C(F)(F)F)nc2ccccc12)C(=O)O (centres undefined),-1.98
11,CCC(NC(=O)C(C)C)c1ccccc1C (centres undefined),5.81
12,Cc1ccc([C@@H]2CN(S(=O)(=O)c3cc(C)ccc3F)C[C@H]2N(C)C)cc1,-7.21
13,COc1cccc(OCC2CCCN(Cc3ncc[nH]3)C2)c1 (centres undefined),4.97
14,COc1cn(-c2ccccc2)nc1C(=O)NCCN1CCCC(C)C1 (centres undefined),2.12
15,O=C(c1ccc(-n2cnnc2)cc1)N1CCC(Nc2cccnn2)CC1,-6.12
16,COc1ccccc1CC(=O)N1CCC(NCc2ccncc2)CC1,-9.69
17,Cc1nc2n(n1)CC(NCc1csc(-c3ccsc3)n1)CC2 (centres undefined),-0.544
18,CCn1ccnc1CN1CCN(CC(=O)NC2CCOCC2)CC1,-6.22
19,c1ccc(-c2nc(CN3CCOC(Cn4cccn4)C3)co2)cc1 (centres undefined),0.724
20,Cc1cccc(N(C)S(=O)(=O)c2cc(C(=O)O)cs2)c1,-6.12
21,COc1c(Br)cc(Br)cc1CNC(C)Cn1cccn1 (centres undefined),3.64
22,CCc1nc(CN2CCCN(c3nccs3)CC2)no1,-6.44

row,SMILES,cytotoxicity at 10 µM [%]
1,CC(CCc1ccco1)NC(=O)Nc1cc(C(F)(F)F)c[nH]c1=O (centres undefined),-6.9
2,CN(C)c1cc(C(=O)N2CCCC(n3cccn3)C2)ccn1 (centres undefined),-0.781
3,CN(C)c1cc(C(=O)N2CCN(c3cnccn3)CC2)ccn1,-7.64
4,Cc1nc(CN2CCOC(CNc3cccnn3)C2)cs1 (centres undefined),-12
5,COC(=O)NCC1CCC2(CCNCC2)O1 (centres undefined),1.82
6,COc1ccc(CN2CCc3nnc(COCCN(C)C)n3CC2)cc1,4.5
7,O=C(c1ccco1)N1C[C@@H]2OCCN(c3ncccn3)[C@@H]2C1,6.4
8,Cn1ccnc1C(=O)N[C@@H]1CN(Cc2cccs2)[C@@H]2CCCO[C@@H]21,3.16
9,CO[C@@H]1CCN(Cc2c(C)noc2C)[C@@H]2CN(Cc3cccnc3)C[C@@H]21,11.9
10,CC(C)c1nn(C)c(N(C)C)c1CNC(C)c1ccc2c(c1)OCO2 (centres undefined),-4.49
11,Cc1ccc(CN2CCc3c(COC(C)C)nn(C)c3C2)s1,0.661
12,NC(c1ccc(Cl)cc1)c1cccs1 (centres undefined),-17.1
13,Cc1csc([C@@H]2C[C@H]3CN(c4ncc(F)cn4)C[C@H]3O2)n1,6.88
14,CN1CCC2(CC1)CN(CC1CC1)CC21CCNC1=O (centres undefined),2.02
15,Cc1cccc(CO[C@H]2CN(c3nnc(C)s3)[C@@H]3CCCO[C@H]23)n1,4.47
16,Cc1ccoc1C(=O)N1CCO[C@H]2[C@H](OCCN(C)C)CC[C@@H]21,-5.88
17,Cn1ccc(C(=O)N2CCC3(CCN3c3ncccn3)C2)n1 (centres undefined),9.41
18,CO[C@H]1CC[C@H]2[C@H]1OCCN2Cc1ccc(F)c(F)c1,22.3
19,Cc1nnc(N2CCCC3(CN(Cc4cccnc4)CCO3)C2)o1 (centres undefined),4.96
20,CC(C)NC(=O)N1Cc2nccn2CC(COc2cccnc2)C1 (centres undefined),7.77
21,Cn1cc(CN2CCCC3(CCN(c4nncs4)C3)C2)cn1 (centres undefined),5.41
